Measured values reported in ChEMBL document CHEMBL4033799, “Stable and Long-Lasting, Novel Bicyclic Peptide Plasma Kallikrein Inhibitors for the Treatment of Diabetic Macular Edema” (J Med Chem, 2018).
Each block holds one compound with its values, some of them ahead of it. The source made the active and inactive calls. The calls are words filed in the database; no cut-off is given here.

Columns and labels:
Plasma = test: Anti-coagulating activity in factor 8-deficient human plasma assessed as increase in coagulation time at 10 uM by aPTT assay; assay type: functional
How it was run: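 Clotting time measured on a coagulation analyzer using actin FS, 0.025 M CaCl2, FVIII-deficient human plasma and Owren's Veronal Buffer pH 7.35, run per the manufacturer's instructions. Peptide tested from zero (vehicle) up to 10 μM. Each point is the mean ± SD of triplicates.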

Rattus norvegicus = test: Antiinflammatory activity in Sprague-Dawley rat carrageenan-induced paw edema model assessed as inhibition of paw edema AUC (0 to 2 hrs) at 10 to 30 mg/kg, ip pretreated for 15 mins followed by carrageenan challenge; assay type: functional, organism-based
How it was run: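 Male Sprague-Dawley rats received peptide IP (30, 10 or 3 mg/kg), or indomethacin IP at 5 mg/kg, 15 min before subplantar carrageenan. Paw volume was followed over time against a vehicle group.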

[1] = Drug level in New Zealand white rabbit ipsialateral eye vitreous humor at 2 mg/ml, administered via ivt injection at late time point measured up to 100 hrs by LC-MS/MS analysis; assay type: ADME, tissue-based, Oryctolagus cuniculus; conditions: ipsilateral eye vitreous humor, topical or ocular, read-out: Drug uptake
How it was run: (§1)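 Male New Zealand White rabbits (10 weeks old, ~2 kg) received one 50 μL intravitreal injection per eye of peptide at 2 mg/mL in 50 mM sodium phosphate, pH 7.2. Animals were sacrificed at 15 min, 1, 4, 8, 24, 48 and 96 h (3 per time point). Whole vitreous was homogenized, clarified, 0.2 μm filtered and assayed by LC-MS/MS, with a lower limit of detection of 1 ng/mL in vitreous.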

[2] = Drug level in New Zealand white rabbit ipsialateral eye vitreous humor at 2 mg/ml, administered via ivt injection at early time point measured up to 100 hrs by LC-MS/MS analysis; assay type: ADME, tissue-based, Oryctolagus cuniculus; conditions: ipsilateral eye vitreous humor, topical or ocular, read-out: Drug uptake; how it was run: as §1
Plasma kallikrein [3] = target: Plasma kallikrein (Rattus norvegicus, UniProt P14272); test: Inhibition of recombinant Sprague-Dawley rat plasma kallikrein using fluorogenic H-Pro-Phe-Arg-AMC peptide as substrate preincubated for 15 mins followed by substrate addition measured by fluorescence-based assay; conditions: read-out: Ki(app)
Plasma kallikrein [4] = target: Plasma kallikrein (Homo sapiens, UniProt P03952); test: Inhibition of human plasma kallikrein using fluorogenic H-Pro-Phe-Arg-AMC peptide as substrate preincubated for 15 mins followed by substrate addition measured by fluorescence-based assay; conditions: read-out: Ki(app)
Sequence of Plasma kallikrein (Homo sapiens, UniProt P03952) (P03952 20-390 limits assumed): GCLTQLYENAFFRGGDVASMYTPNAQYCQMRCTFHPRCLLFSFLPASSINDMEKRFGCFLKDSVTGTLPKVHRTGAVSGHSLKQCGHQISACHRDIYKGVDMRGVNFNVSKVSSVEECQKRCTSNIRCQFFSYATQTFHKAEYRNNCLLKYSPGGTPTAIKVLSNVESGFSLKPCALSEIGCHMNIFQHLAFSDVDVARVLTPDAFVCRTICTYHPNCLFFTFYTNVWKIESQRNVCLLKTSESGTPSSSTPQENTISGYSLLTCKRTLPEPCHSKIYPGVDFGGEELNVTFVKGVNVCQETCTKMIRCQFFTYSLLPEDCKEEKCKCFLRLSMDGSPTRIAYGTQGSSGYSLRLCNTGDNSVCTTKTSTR
Sequence of Plasma kallikrein (Homo sapiens, UniProt P03952) (P03952 391-638 limits assumed): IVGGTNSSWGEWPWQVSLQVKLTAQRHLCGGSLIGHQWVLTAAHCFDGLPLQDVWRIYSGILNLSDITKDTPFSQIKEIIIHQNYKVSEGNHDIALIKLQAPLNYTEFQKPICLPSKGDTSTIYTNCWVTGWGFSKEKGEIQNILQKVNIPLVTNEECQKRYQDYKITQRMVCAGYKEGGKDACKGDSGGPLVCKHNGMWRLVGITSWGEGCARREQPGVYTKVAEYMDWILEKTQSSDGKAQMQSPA

Sequence of Plasma kallikrein (Rattus norvegicus, UniProt P14272) (P14272 20-390 limits assumed): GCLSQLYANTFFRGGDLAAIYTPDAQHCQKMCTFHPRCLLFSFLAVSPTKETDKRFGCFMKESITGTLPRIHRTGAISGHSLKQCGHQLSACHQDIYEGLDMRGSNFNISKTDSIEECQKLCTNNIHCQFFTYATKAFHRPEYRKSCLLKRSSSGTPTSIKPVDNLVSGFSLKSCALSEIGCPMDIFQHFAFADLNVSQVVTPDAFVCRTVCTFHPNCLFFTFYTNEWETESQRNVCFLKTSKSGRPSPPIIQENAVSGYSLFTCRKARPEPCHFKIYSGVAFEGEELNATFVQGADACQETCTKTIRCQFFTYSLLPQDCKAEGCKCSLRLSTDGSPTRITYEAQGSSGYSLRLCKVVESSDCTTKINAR
Sequence of Plasma kallikrein (Rattus norvegicus, UniProt P14272) (P14272 391-638 limits assumed): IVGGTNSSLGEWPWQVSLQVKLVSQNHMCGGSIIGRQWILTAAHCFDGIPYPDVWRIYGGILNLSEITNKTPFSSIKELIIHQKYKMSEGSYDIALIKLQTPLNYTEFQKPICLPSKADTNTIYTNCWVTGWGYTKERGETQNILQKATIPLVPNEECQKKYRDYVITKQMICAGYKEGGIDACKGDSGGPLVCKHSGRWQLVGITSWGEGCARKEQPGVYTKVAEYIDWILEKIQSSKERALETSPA

Structure (SMILES): CC(=O)N[C@H]1CSCc2cc3cc(c2)CSC[C@H](C(=O)N[C@@H](C)C(=O)N(C)CC(=O)N(C)CC(=O)N(C)CC(=O)N[C@H](CCCNC(=N)N)C(=O)N[C@H](CCCNC(=N)N)C(=O)O)NC(=O)[C@H](CC(C)C)NC(=O)[C@@H]2CCCN2C(=O)[C@H](C)NC(=O)[C@H](CC(=O)O)NC(=O)[C@H](Cc2c[nH]c4ccccc24)NC(=O)[C@@H]2CCCN2C(=O)[C@H](CSC3)NC(=O)[C@H](Cc2c[nH]c3ccccc23)NC(=O)[C@@H]2CCCN2C(=O)[C@H](CC(N)=O)NC(=O)[C@H](Cc2c[nH]c3ccccc23)NC(=O)[C@H]([C@@H](C)O)NC(=O)[C@H](CC(N)=O)NC1=O
Activity (Plasma): < 5%
inhibition (Rattus norvegicus): Active

concentration at 100 h [1]: 8 µM
concentration at 100 h [2]: 45 µM
Structure (SMILES): CC(=O)N[C@H]1CSCc2cc3cc(c2)CSC[C@H](NC(=O)[C@H](CCCCNC(=N)N)NC(=O)[C@H](Cc2ccc(O)cc2)NC(=O)[C@@H]2CCN2C(=O)[C@H](Cc2ccccc2)NC(=O)[C@H](CO)NC1=O)C(=O)N[C@@H](C)CN[C@@H](Cc1cnc[nH]1)C(=O)N[C@@H](CCC(N)=O)C(=O)N[C@@H](CC(=O)O)C(=O)N[C@@H](CC(C)C)C(=O)N[C@H](C(=O)O)CSC3

Ki (Plasma kallikrein [3]): 5.5 nM
Ki (Plasma kallikrein [4]): 0.25 nM
Structure (SMILES): CC[C@H](C)[C@@H]1NC(=O)[C@H](CC(=O)O)NC(=O)[C@@H]2CCCN2C(=O)[C@H](Cc2ccc(O)cc2)NC(=O)[C@H](Cc2ccc(O)cc2)NC(=O)[C@H](C(C)C)NC(=O)[C@@H]2CSCc3cc(cc(c3)CSC[C@@H](C(=O)N[C@@H](C)C(=O)N(C)CC(=O)N(C)CC(=O)N(C)CC(=O)N[C@H](CCCNC(=N)N)C(=O)N[C@H](CCCNC(=N)N)C(=O)O)NC1=O)CSC[C@H](NC(C)=O)C(=O)N[C@@H](CO)C(=O)N[C@@H](Cc1ccccc1)C(=O)N1CCC1C(=O)N[C@@H](Cc1ccc(O)cc1)C(=O)N[C@@H](CCCCNC(=N)N)C(=O)N2 (stereo partly specified)
